Hits are enriched below; roughly 3.8% of the tested compounds scored in any of these assays.
GPR7 antagonist – blocks human GPR7 receptor signaling. P48145. AID 1861. inhibition, % at 4.4 µM. GPR7-expressing cells, fluorescence antagonist assay. 290,000 compounds, 1.1% hits; in the data active = inhibition above about 16%, passing the limit was not always enough;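 also: cells stimulated with the agonist NPW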
CHO parental Ca – counter-screen for OX1R antagonists: effect in parental CHO cells; 330,000 compounds, 0.63% hits; inhibition, % at 5.6 µM; parental CHO-K1, ATP-induced calcium, Fluo-8 fluorescence;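 active = inhibition above that plate's mean sample inhibition plus 3 SD, cut at about 26% in these data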
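Assay system: parental CHO cells; Read-out basis: percent inhibition of ATP-evoked calcium rise, normalized to controls; Benchmarks: ATP and no-ATP DMSO wells; Compound dosing: single nominal dose of 5.6 µM per compound; Signal: Fluo-8 calcium dye fluorescence; Also added: ATP as calcium-mobilizing challenge; Repeats: singlicate.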
OX1R antag-1 – antagonists of human orexin 1 receptor. O43613. CHO/OX1R cells, Fluo-8 calcium fluorescence, orexin A. 330,000 compounds, 0.43% hits. inhibition, % at 5 µM. AID 434989;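 active = inhibition above its plate's threshold, mean inhibition of all tested compounds on the plate plus 3 SD, cut at about 37% in these data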
Target sequence (O43613 whole entry, looked up): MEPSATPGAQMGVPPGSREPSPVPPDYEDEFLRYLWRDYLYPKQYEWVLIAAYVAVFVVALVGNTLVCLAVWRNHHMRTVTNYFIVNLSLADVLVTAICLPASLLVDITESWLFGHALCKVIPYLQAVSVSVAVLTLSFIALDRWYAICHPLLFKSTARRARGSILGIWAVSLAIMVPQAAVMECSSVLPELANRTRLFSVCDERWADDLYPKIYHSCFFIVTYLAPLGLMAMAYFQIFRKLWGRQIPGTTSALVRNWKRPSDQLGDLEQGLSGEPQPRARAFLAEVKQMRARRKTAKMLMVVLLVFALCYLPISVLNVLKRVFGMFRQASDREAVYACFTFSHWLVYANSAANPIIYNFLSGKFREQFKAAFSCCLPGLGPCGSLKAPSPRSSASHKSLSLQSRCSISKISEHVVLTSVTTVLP
OX1R antag-2 – blocks the human orexin 1 receptor; O43613; inhibition, % at 6.6 µM; OX1R-expressing cells, FRET antagonist read-out; 330,000 compounds, 1.8% hits; AID 485270; in the data active = inhibition mostly above about 38%, no sharp cut-off; inactive = mostly below about 40%
MPTP block – inhibitors of mitochondrial permeability transition pore | inhibition, % at 10 µM | isolated mouse mitochondria, Ca2+ swelling absorbance, 30 min | 360,000 compounds, 1.4% hits | AID 602449;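 active = inhibition of 50% or more, scaled per plate between neutral and stimulator controls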
Rh123 counter – Rhodamine 123 counter-screen of mitochondrial pore hits | inhibition, % at 10 µM | 5,000 compounds, 78% hits | isolated mitochondria, membrane potential, Rhodamine 123 fluorescence | shares compounds with MPTP block; in the data active = inhibition above about 22%
MPTP abs DR – dose response confirmation of mitochondrial permeability transition pore inhibitors; shares compounds with MPTP block; isolated mitochondria swelling, absorbance; IC50, µM; 780 compounds, 58% hits; AID 651561; in the data active = IC50 below about 20 µM
MPTP counter DR – active in counter-screen for permeability transition pore inhibitors | shares compounds with MPTP block | isolated mitochondria counterscreen, fluorescence read-out | IC50, µM | 780 compounds, 49% hits | AID 651564; in the data active = IC50 below about 80 µM
Hits are given with their value; 0 = inactive; - = no result given.

SMILES | GPR7 antagonist | CHO parental Ca | OX1R antag-1 | OX1R antag-2 | MPTP block | Rh123 counter | others
CCOc1ccccc1N1CCN(C(=O)Nc2ccc(F)c(Cl)c2)CC1 | 0 | 0 | 0 | 0 | 88.0 | 92.8
CCCCN1C(=O)N(C)C2NC(=S)NC21 (configuration not stated) | 0 | 0 | 0 | 0 | 0 | -
O=C1NC(=S)SC1=Cc1ccc(F)cc1 | - | - | - | - | 82 | 85
Cc1cccc(Oc2cnn(C(C)(C)C)c(=O)c2Cl)c1 | 0 | 0 | 0 | 0 | 62 | 45
Fc1cc(F)c(C2SCCN2C(=S)Nc2cccc(C(F)(F)F)c2)c(F)c1 (configuration not stated) | 0 | 0 | 0 | 0 | 74.0 | 92.9
Cc1ccc(C)c(Oc2cc(NC(=O)CCCn3nc(C)c([N+](=O)[O-])c3C)cc([N+](=O)[O-])c2)c1 | 0 | 0 | 0 | 0 | 93.8 | 75.2
O=C(CSc1nccn1-c1ccc(F)cc1)Nc1ccc2c(c1)OCO2 | 0 | 0 | 0 | 0 | 0 | -
Clc1ccc(-n2ncc3c(NCc4ccco4)ncnc32)cc1 | 0 | 0 | 0 | 0 | 0 | -
Cc1[nH]c2ccccc2c1SCC(=O)O | 0 | 0 | 0 | 0 | 0 | -
O=[N+]([O-])c1ccc2nc(C3CCCCC3)[nH]c2c1 | 0 | 0 | 0 | 0 | 0 | -
O=C(COC(=O)c1cccc(Cl)c1)Nc1cc(Cl)ccc1Oc1ccccc1 | 0 | 0 | 0 | 0 | 0 | -
O=C(Nc1cccc(C(F)(F)F)c1)N1CCN(C(=O)Nc2cccc(C(F)(F)F)c2)CC1 | 0 | 0 | 0 | 0 | 64 | 71
CC(C)c1ccc(-c2csc(NC(=O)c3cccs3)c2C(=O)O)cc1 | 0 | 0 | 0 | 0 | 61.7 | 56.2
CN(C(=O)COC(=O)c1nc(Cl)c(Cl)c(Cl)c1Cl)C1CCS(=O)(=O)C1 (configuration not stated) | 0 | - | - | - | 0 | -
O=C(Nc1cccc(C(F)(F)F)c1)n1cc(-c2ccccn2)c(N2CCOCC2)n1 | 0 | 0 | 0 | 0 | 86.5 | 96.0
Cc1noc(-c2ccc(C(F)(F)F)cc2)c1NC(=O)Nc1ccc(Cl)cc1 | 0 | 0 | 0 | 0 | 75.3 | 71.6
CC(C)CC(=O)Nc1ccc(F)c(Cl)c1 | 0 | 0 | 0 | 0 | 0 | -
Cc1cc(C(=O)CSc2nc3ccccc3c(=O)n2C)c(C)n1Cc1ccc2c(c1)OCO2 | 0 | 0 | 0 | 0 | 96.8 | 93.8
N#C/C(=N/Nc1ccc(S(=O)(=O)N2CCOCC2)cc1)C(N)=O | 0 | 0 | 0 | 0 | 0 | -
O=C(NNC(=S)NC(=O)c1ccccc1Cl)c1cccc([N+](=O)[O-])c1 | 0 | 0 | 0 | 0 | 0 | -
O=C(COc1ccccc1C(=O)O)Nc1nc2ccc([N+](=O)[O-])cc2s1 | 0 | 42.2 | 0 | 58.6 | 94.3 | 83.5
Cc1ccc(C(=O)N(C)CC(=O)Nc2ccc(F)c(F)c2F)o1 | 0 | 0 | 0 | 0 | 0 | -
COc1ccc(F)cc1C(=O)C1CCCN(C(=O)c2ocnc2C)C1 (configuration not stated) | 0 | 0 | 0 | 0 | 0 | -
CC(C)(c1ccccc1)c1ccc(OCCCNCCO)cc1 | 0 | 0 | 0 | 0 | 94.4 | 0 | MPTP abs DR=5.95;MPTP counter DR=0
N#Cc1c(-c2cccs2)nc(SCc2ccc(Cl)cc2)[nH]c1=O | 0 | - | - | - | 95.9 | 71.3
SMILES | GPR7 antagonist | CHO parental Ca | OX1R antag-1 | OX1R antag-2 | MPTP block | Rh123 counter | others
CCOC(=O)c1c(NC(=O)c2ccccc2N(C)S(=O)(=O)c2ccccc2)sc2c1CCCC2 | 0 | 0 | 0 | 0 | 0 | -
CN(C)c1ccc(C=c2c3ccccc3n3c2cc(-c2ccc(Cl)cc2)[n+]3C)cc1 | - | - | - | - | 0 | -
O=C(CSc1nc(-c2ccccc2Cl)ns1)Nc1ccc2c(c1)OCO2 | 0 | 0 | 0 | 0 | 87 | 80
C[C@@H](c1ccccc1)N1C[C@H](COCc2ccccc2)Oc2cc(N3CC[C@H](N(C)C)C3)ccc2S1(=O)=O | - | - | - | - | 0 | -
Cc1ccc(-c2noc(CCC(=O)NCCCN3CCN(c4cccc(Cl)c4)CC3)n2)cc1 | 19.0 | 0 | 51.9 | 0 | 94.1 | 0
Cc1ccc(C)c(NC(=S)NCCSc2ccc(Cl)cc2)c1 | 0 | 0 | 0 | 0 | 76 | 90
O=C(CSc1ccc([N+](=O)[O-])cn1)Nc1ccc2c(c1)OCCO2 | 0 | 0 | 0 | 0 | 0 | -
CC(C)Nc1nc(Nc2ccccc2Cl)c2sccc2n1 | - | - | - | - | 0 | -
COc1ccc(NC(=S)NCCC2=CCCCC2)cc1OC | 0 | 0 | 0 | 0 | 0 | -

Screening data (PubChem BioAssay)
